The list is not random: actives were taken first. Their share in the collection is about 1.7%.
Efflux pump inh: antifungal efflux pump inhibition, Nile Red retention | S. cerevisiae Candida pump triplex | inhibition, % at 10 µM | 330,000 tested, 0.44% active | AID 485275;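 active = plate passing quality check with inhibition over a set limit, or well fluorescence over plate mean plus 4 SD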;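 also: Nile Red retained in pooled yeast measured as flow cytometry median fluorescence; 0% = buffer negative control and 100% = Enniatin B positive control; higher means more Nile Red kept so more efflux inhibition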
Pemphigus Ab inh: blocks pemphigus antibody binding to human desmoglein-3; P32926; DSG3-coupled beads, scFv-anti-DSG3-GFP binding, flow cytometry; hits give low values; binding (percent of control), % at 10 µM; 310,000 tested, 0.48% active;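 active = binding more than 3 SD below its plate's average and above zero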;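 also: hits lower antibody fragment binding to DSG3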
Target sequence (P32926 whole entry, looked up, the tested form may be a part): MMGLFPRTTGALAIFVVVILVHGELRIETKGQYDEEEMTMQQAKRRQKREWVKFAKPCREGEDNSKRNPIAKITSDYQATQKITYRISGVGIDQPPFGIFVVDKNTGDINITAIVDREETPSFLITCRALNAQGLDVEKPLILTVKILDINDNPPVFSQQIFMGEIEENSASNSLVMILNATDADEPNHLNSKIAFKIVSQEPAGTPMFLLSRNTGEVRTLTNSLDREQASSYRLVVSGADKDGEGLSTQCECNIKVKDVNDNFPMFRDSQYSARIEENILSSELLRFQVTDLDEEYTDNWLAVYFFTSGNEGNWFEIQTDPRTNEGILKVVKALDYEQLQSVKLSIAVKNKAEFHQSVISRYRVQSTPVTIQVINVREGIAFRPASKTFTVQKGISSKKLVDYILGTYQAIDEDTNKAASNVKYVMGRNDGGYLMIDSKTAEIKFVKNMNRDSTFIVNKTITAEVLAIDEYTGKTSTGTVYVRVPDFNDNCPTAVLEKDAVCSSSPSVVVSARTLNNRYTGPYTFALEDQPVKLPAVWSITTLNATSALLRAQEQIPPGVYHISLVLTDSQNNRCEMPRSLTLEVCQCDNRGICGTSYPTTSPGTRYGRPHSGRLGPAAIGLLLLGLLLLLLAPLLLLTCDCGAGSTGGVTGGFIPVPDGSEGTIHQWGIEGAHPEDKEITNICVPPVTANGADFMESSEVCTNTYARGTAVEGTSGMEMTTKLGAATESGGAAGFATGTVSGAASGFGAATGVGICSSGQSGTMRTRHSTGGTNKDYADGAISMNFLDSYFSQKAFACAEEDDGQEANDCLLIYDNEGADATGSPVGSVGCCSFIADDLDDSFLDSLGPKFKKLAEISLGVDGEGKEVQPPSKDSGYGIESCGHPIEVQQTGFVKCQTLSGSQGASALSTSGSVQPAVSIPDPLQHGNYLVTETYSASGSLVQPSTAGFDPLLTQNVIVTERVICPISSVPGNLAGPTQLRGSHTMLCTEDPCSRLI
Arrestin-AP2 inh: human beta-arrestin and AP2 interaction inhibition. FITC-arrestin peptide / GST-AP2 beads, flow cytometry; AP2 beta2 appendage carries R879A mutation. 340,000 tested, 0.31% active. inhibition, % at 10 µM;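 active = inhibition above a set limit, near 3 SD of compounds lacking own fluorescence, cut at about 54% in these data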;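 also: plate controls were DMSO wells for no effect and 5 µM unlabelled arrestin peptide for full effect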
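System: GST-tagged AP2 beta2-adaptin appendage (R879A) on 4 µm glutathione beads / Reagent: FITC-arrestin peptide, 50 nM / Detection: HyperCyt-sampled flow cytometry, FL1 channel, ex 488/em 535 nm / Timing: 12 min plus 1 h, RT / Buffer or medium: PBS plus Tween 20 (0.05%) and BSA (0.1%)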
Neddyl block: blocks human cullin neddylation. inhibition, % at 25 µM. TR-FRET cullin neddylation, biochemical. P61081+Q13564. 360,000 tested, 0.58% active; in the data active = inhibition above about 36%
Cmpd fluor yeast: counter-screen for efflux pump inhibitors: compound fluorescence; shares compounds with Efflux pump inh; S. cerevisiae AD/pABC3, flow cytometry; fluorescence ratio to DMSO, % at 10 µM; 1,700 tested, 4% active; AID 588517;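 active = fluorescence ratio to DMSO above its plate's cutoff, the plate mean ratio plus 5 SD, cut at about 210% in these data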;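 also: unstained yeast with no Nile Red so the signal is compound autofluorescence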
Mdr1 pump inh: inhibitors of Candida albicans Mdr1 efflux pump. inhibition, % at 10 µM. AID 588518. 1,700 tested, 1% active. shares compounds with Efflux pump inh. S. cerevisiae AD/CaMDR1, Nile Red efflux, flow cytometry; in the data active = inhibition above about 26%;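 also: 0% = DMSO vehicle and 100% = reference inhibitor; higher means more Nile Red retained so more efflux inhibition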
Cdr2 pump inh: blocks the Candida albicans Cdr2 efflux pump in yeast; S. cerevisiae AD/CaCDR2, Nile Red retention, flow cytometry; 1,700 tested, 4% active; shares compounds with Efflux pump inh; Nile Red retention ratio vs DMSO, % at 10 µM; in the data active = Nile Red retention ratio vs DMSO above about 190%;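 also: higher ratio means more blocking of Cdr2 efflux of the dye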
Cdr1 pump inh: inhibitors of Candida albicans Cdr1 efflux pump. shares compounds with Efflux pump inh. S. cerevisiae AD/CaCDR1, Nile Red efflux, flow cytometry. inhibition, % at 10 µM. 1,700 tested, 1% active;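 active = inhibition above the screen-wide mean plus twice its standard deviation, cut at about 32% in these data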
Numbers without * were called inactive; i = inactive; . = no result given.

SMILES | Efflux pump inh | Pemphigus Ab inh | Arrestin-AP2 inh | Neddyl block | Cmpd fluor yeast | Mdr1 pump inh | Cdr2 pump inh | Cdr1 pump inh
CC1(C)Cc2c(C#N)c(OCC(=O)c3ccc(Cl)cc3)nc(-c3ccco3)c2CO1 | 0.0 | 105.1 | 0.0 | 10.5 | . | . | . | .
CC(C)c1ccc(NC(=O)C2=CC=CN3CCS(=O)(=O)N=C23)cc1 | . | 98.0 | 25.1 | -2.7 | . | . | . | .
CC1CCCN(C(=O)C2CC(=O)N(c3ccc(Cl)cc3)C2)C1 (centres undefined) | 0.7 | 106.6 | 24.1 | -2.6 | . | . | . | .
O=C(CCCn1c(=S)[nH]c2ccccc2c1=O)NCCSCc1ccccc1 | -0.1 | 119.5 | 27.3 | -19.2 | . | . | . | .
CC(=O)c1nn(-c2ccccc2)cc1C(=O)c1ccc(C)cc1 | 0.0 | 102.5 | 0.6 | -7.4 | . | . | . | .
COc1ccc(C(C(=O)NC(C)(C)C)N(C(=O)CCC(=O)Nc2cc(C)on2)c2cccc(F)c2)cc1 (centres undefined) | 0.4 | . | -11.6 | 1.3 | 87.6 | -0.2 | 102.2 | -0.1
Cc1cc(=O)oc2c(C)c(OC(C)C(=O)NCCN3CCOCC3)ccc12 (centres undefined) | -0.1 | 97.8 | 2.4 | 24.8 | . | . | . | .
CNC(=O)C1CCC(=O)N1Cc1ccc(C)cc1 (centres undefined) | -0.2 | 108.1 | 1.4 | -5.4 | . | . | . | .
CCc1ccc(NC(=S)N2CCN(c3cccc(OC)c3)CC2)cc1 | -0.3 | 99.4 | -16.1 | -11.1 | . | . | . | .
CCC1=C(OC(=O)N(CC)CC)N2C(=O)OC(=NCCc3c[nH]c4ccccc34)[C@]2(Cc2ccccc2)[C@H]2C1=CC[C@H]1C(=O)N(C)C(=O)[C@H]12 | 95.8* | 110.1 | -7.9 | -0.7 | 111.5 | 38.8* | 124.7 | 0.9
COc1cccc(CN2CCN(c3nc4nonc4nc3N3CCCCC3)CC2=O)c1 | 0.1 | 102.4 | 5.8 | -8.6 | . | . | . | .
O=C(c1ccc2c(c1)OCO2)N1CCC2(CC1)Oc1ccc(Cl)cc1C(=O)C21CC(c2ccccc2)=NO1 (centres undefined) | 0.0 | 103.4 | 1.2 | 2.5 | 93.7 | -0.5 | 86.7 | -0.5
COc1ccc(C(C(=O)NC(C)(C)C)N(CC2CCCO2)C(=O)CCC(=O)Nc2cc(C)on2)cc1 (centres undefined) | 0.8* | 111.1 | 12.6 | 0.3 | 100.0 | -0.5 | 98.1 | 0.1
c1ccc(-c2ccc3c(c2)c2c4n3CCN=C4CCC2)cc1 | 0.3* | 106.0 | -3.4 | 32.2 | 103.4 | -0.2 | 105.7 | -0.2
Cc1nc(C)n(CC(C)C(=O)N2CCN(S(=O)(=O)c3ccc(Cl)cc3)CC2)n1 (centres undefined) | 0.0 | 102.9 | 9.2 | -8.0 | . | . | . | .
O=C(O)/C=C/c1cn(-c2ccccc2)nc1-c1ccc(-c2ccc([N+](=O)[O-])cc2)o1 | 0.9* | 94.0 | 37.2 | 1.7 | 128.8 | 0.2 | 120.5 | 0.2
O=C(O)CC1c2ccccc2CCN1S(=O)(=O)c1cccs1 (centres undefined) | 2.2* | 104.1 | 3.6 | 5.4 | 100.3 | -0.2 | 105.1 | -0.1
O=C(NCCC1=CCCCC1)C1CCC(CNc2nc(=S)[nH]c3ccccc23)CC1 (centres undefined) | 1.1* | 107.9 | 4.7 | -93.3 | 114.8 | -0.1 | 107.8 | -0.1
COc1cc(OC)c(NS(=O)(=O)c2ccc(Cl)c(C(=O)OC(C)C(=O)N3CCCC3)c2)cc1Cl (centres undefined) | 7.6* | 105.6 | 15.3 | 2.5 | 101.4 | -0.2 | 91.4 | -0.1
O=C1c2cccc3c([N+](=O)[O-])ccc(c23)C(=O)N1c1ccc(Cl)cn1 | 2.1* | 101.9 | 2.8 | 50.3* | 265.3* | 1.0 | 177.3 | 0.0
Cc1cc(C(O)c2ncc(-c3ccccc3)[nH]2)ccc1F (centres undefined) | . | . | . | 5.6 | . | . | . | .
COc1ccc(NC(=O)Nc2cccc3c2O[C@H](CN(C)C(=O)Nc2ccc(OC)cc2)[C@@H](C)CN([C@H](C)CO)C3=O)cc1 | -0.2 | 98.7 | . | -24.4 | 101.1 | -0.1 | 116.5 | -0.1
COCCn1c(-c2ccco2)csc1=Nc1cccnc1 | -0.3 | 95.8 | -5.2 | 8.2 | . | . | . | .
O=C(N/N=C/c1ccc(OC(F)F)cc1)c1cccc(S(=O)(=O)N2CCOCC2)c1 | -0.1 | 88.2 | -13.8 | 0.3 | . | . | . | .
